# TRPC6 inh = inhibitors of mouse TRPC6 channel | Q61143 | HEK293-TRPC6, membrane potential dye, ACh-evoked depolarization; active compounds read low | B-score at 10 µM | 1.1% of 310,000 active;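 active means B-score under library mean minus 3 SD, initial fluorescence not abnormally high, positive integrated signal ratio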;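 further: B-score derived from integrated fluorescence ratio over the kinetic read; more negative B-score means stronger inhibition of depolarization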
# Target sequence (Q61143 whole entry, looked up): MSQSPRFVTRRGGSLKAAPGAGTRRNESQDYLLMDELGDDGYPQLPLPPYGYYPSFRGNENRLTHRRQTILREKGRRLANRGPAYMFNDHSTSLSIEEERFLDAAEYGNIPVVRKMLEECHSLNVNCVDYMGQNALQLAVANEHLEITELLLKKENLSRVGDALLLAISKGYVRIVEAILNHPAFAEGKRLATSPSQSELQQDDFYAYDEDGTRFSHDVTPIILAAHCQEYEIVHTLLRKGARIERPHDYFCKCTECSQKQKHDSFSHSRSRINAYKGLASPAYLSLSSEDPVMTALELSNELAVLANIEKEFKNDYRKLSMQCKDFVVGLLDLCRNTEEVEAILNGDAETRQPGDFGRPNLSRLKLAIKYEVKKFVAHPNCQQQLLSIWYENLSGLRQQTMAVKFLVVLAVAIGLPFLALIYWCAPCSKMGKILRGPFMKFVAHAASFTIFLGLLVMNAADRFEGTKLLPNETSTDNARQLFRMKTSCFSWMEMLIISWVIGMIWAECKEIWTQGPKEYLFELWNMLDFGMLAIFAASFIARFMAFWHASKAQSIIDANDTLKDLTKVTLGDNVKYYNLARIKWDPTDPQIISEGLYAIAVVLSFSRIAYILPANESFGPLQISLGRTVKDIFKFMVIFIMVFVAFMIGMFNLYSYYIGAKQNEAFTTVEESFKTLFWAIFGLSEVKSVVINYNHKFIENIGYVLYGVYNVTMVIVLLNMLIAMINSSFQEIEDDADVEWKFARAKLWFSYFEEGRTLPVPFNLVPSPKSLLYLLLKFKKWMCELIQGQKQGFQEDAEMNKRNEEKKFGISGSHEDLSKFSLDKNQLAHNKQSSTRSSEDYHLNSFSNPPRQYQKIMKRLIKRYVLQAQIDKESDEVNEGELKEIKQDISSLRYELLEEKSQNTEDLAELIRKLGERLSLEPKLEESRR
# TRPC6 activator = mouse TRPC6 channel activation; Q61143; HEK293-TRPC6 membrane potential dye fluorescence; active compounds read high; B-score at 10 µM; 0.13% of 310,000 active; AID 2550;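 active means B-score of the integrated fluorescence ratio above library mean plus 3 SD, and starting fluorescence ratio within library mean plus 5 SD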;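 further: higher score means more depolarization so channel activation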
# TRPC4 inh = inhibitors of mouse TRPC4 channel; B-score at 10 µM; 0.39% of 300,000 active; HEK293 TRPC4beta/mu-opioid, DAMGO-evoked Fluo4 calcium flux; active compounds read low;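 active means B-score over 3 SD under the library average, no early fluorescence shift, positive overall ratio signal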
#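 Assay system – HEK293 line stably carrying TRPC4beta and mu-opioid receptor · Doses – single dose · Detection – Fluo4 calcium-dye fluorescence, kinetic read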
# TRPC4 potent = TRPC4 (mouse) allosteric potentiation; 0.42% of 310,000 active; Q9QUQ5; B-score at 10 µM; HEK293 TRPC4beta/mu-opioid, DAMGO EC20, Fluo-4 Ca2+ flux; active compounds read high;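 active means B-score of calcium response area above 5 SD of library B-scores, with initial fluorescence ratio within 5 SD of library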;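 further: B-score of integrated fluorescence ratio over time as area under calcium response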
# Kir21 block = blocks the mouse Kir2.1 inward-rectifier potassium channel; P35561; B-score at 10 µM; 0.85% of 310,000 active; HEK293-Kir2.1, FluxOR thallium flux fluorescence; active compounds read low; AID 1672;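 active means fluorescence ratio B-score at or below minus 3 SD of library scores, with starting-brightness B-score within 2 SD, cut at about -4.2 in these data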;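 further: channel flux triggered by added potassium and thallium sulfate stimulus; B-score of peak minus minimum fluorescence over baseline after thallium stimulus; more negative B-score means stronger Kir2.1 block with less thallium influx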
# TRPC4 agonist = opens the mouse TRPC4 cation channel. Q9QUQ5. HEK293 TRPC4beta/mu-opioid, Fluo4 calcium fluorescence; active compounds read high. B-score at 10 µM. 0.49% of 310,000 active. AID 2237;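 active means B-score above 5 SD of library B-scores, and initial fluorescence ratio not above library mean plus 5 SD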;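 further: positive B-score marks a calcium rise read as TRPC4 activation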
#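 Material: HEK293 stable line with TRPC4beta plus mu-opioid receptor; technique: Fluo4 calcium-sensitive dye fluorescence, kinetic, 1 Hz baseline; timing: Fluo4 dye loading 45 min at room temperature, 110 s recording; controls: assay buffer as low control, maximal DAMGO as high control; read-out: integrated baseline-normalised fluorescence ratio, converted to per-well B score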
# An asterisk follows results filed as active; i = inactive. In the library only some 2.9% were active in any assay of this set; here they are far more common.
SMILES,TRPC6 inh,TRPC6 activator,TRPC4 inh,TRPC4 potent,Kir21 block,TRPC4 agonist
COc1ccc(-c2nn(C)c3sc(C(=O)NCCN(C)C)cc23)cc1OC,i,i,i,i,1.1,i
COc1ccc(CC2(C)OC(c3ccc(C)cc3)=NN2C(C)=O)cc1 (stereo not drawn),i,i,i,i,-0.59,i
CCc1cc(OCCOCCN(C)C)ccc1Cl,i,i,i,15*,0.7,i
COc1ccc2c(Cl)c(-c3nnc4n3CCCCC4)sc2c1,i,i,i,i,0.55,167*
Cc1cc(Nc2ccc(C)c(C)c2)c2ccccc2n1,i,i,-6*,i,-2.1,i
Cc1cc(Cl)ccc1OCC(=O)Nc1ccccc1N1CCOCC1,i,i,i,i,-4.1,i
CCOc1ncccc1C(=O)NCCCSc1ccccc1,i,i,i,i,2.1,i
COc1ccc(-c2cc(=O)oc3c(C)c(OC(C)C(=O)NCc4ccccn4)ccc23)cc1 (stereo not drawn),i,i,i,i,0.15,i
Cc1ccccc1NC(=O)CCCC(=O)c1ccccc1,i,i,i,i,0.03,i
CCC1CCC(N2CCN(c3cccc(OC)c3)CC2)CC1 (stereo not drawn),i,i,i,i,1.1,i
COc1cc(C(=O)N/C(=C\c2cn(C)c3ccccc23)C(=O)NCCCn2ccnc2)cc(OC)c1OC,i,i,i,i,-1.6,i
Cc1cc(C)c2nc(N(CCCN(C)C)C(=O)C3=COCCO3)sc2c1,i,i,i,i,-2.8,i
OCC1(Cc2ccc(F)cc2F)CCCN(Cc2ccc(Cl)cc2)C1 (stereo not drawn),i,i,i,i,-9.4*,i
O=C(CCSc1ccc(Br)cc1)c1ccc(O)cc1,i,i,i,i,0.01,i
CN(CCOc1ccc(Cl)c(Cl)c1)Cc1ccccc1,i,i,i,i,0.04,i
CN(C)CCCN(C(=O)c1ccc(S(=O)(=O)N(C)Cc2ccccc2)cc1)c1nc2cc3c(cc2s1)OCO3,i,i,i,i,0.65,48*
CCCn1c(N2CCN(C(=O)/C=C/C(=O)O)CC2)nc2ccccc21,i,i,i,i,-1.2,57*
Clc1ccc2nc(N3CCNCC3)nc(-c3ccccc3)c2c1,i,i,i,i,-4.9*,102*
CCOCCCNC(=O)c1cc2c(=O)n3cccc(C)c3nc2n1C,i,i,i,i,1.4,i
CCN(CC)CCNC(=O)c1cc2c(-c3ccc(Cl)cc3)nn(C)c2s1,i,i,i,i,-1.4,i
ClCC1=Nc2cccc3cccc(c23)N1,i,i,i,i,-0.63,i
Cc1[nH][nH]c(=O)c1C(c1ccc(-c2cccc(Cl)c2)o1)c1c(C)[nH][nH]c1=O,i,i,i,i,-6.6*,i
Cc1ccc(NC(=O)CSCC(=O)Nc2ccccc2N2CCCC2)cc1,i,i,i,i,-6.7*,i
CCN1Cc2c(/C=C/c3ccccc3)nc3ccc(OC)cc3c2N(c2cccc(Cl)c2)C1,i,i,i,i,-13*,i
CN(C)S(=O)(=O)c1cccc(C(=O)OCC(=O)NC2CCCc3ccccc32)c1 (stereo not drawn),i,i,i,i,1.6,i
O=C(Nc1ccc2c(c1)OCO2)N1CCN(c2ncc(C(F)(F)F)cc2Cl)CC1,i,i,i,i,-1.9,55*
COc1ccccc1N(C(=O)c1snc(C(N)=O)c1N)C(C(=O)NCc1ccccc1)c1ccc(O)cc1 (stereo not drawn),i,i,-8*,i,1.6,i
COc1cc(C)c(Cl)cc1S(=O)(=O)NCc1ccco1,i,i,i,i,-1.5,i
CCOC(=O)N1CCC(N2CCN(Cc3ccc(F)c(F)c3)C(CCO)C2)CC1 (stereo not drawn),i,i,i,i,0.17,i
